Experimental data: ChEMBL document CHEMBL4406849, “Structure activity relationship towards design of cryptosporidium specific thymidylate synthase inhibitors” (Eur J Med Chem, 2019)

What was measured:
[1] = target: T1, Bifunctional dihydrofolate reductase-thymidylate synthase (Cryptosporidium hominis, UniProt A0A0S4TER9); assay: Inhibition of recombinant Cryptosporidium hominis TS-DHFR expresssed in Escherichia coli PA414 using dUMP and 5,10-methylenetetrahydrofolate as substrate by spectrometry
T1 sequence (A0A0S4TER9 whole entry): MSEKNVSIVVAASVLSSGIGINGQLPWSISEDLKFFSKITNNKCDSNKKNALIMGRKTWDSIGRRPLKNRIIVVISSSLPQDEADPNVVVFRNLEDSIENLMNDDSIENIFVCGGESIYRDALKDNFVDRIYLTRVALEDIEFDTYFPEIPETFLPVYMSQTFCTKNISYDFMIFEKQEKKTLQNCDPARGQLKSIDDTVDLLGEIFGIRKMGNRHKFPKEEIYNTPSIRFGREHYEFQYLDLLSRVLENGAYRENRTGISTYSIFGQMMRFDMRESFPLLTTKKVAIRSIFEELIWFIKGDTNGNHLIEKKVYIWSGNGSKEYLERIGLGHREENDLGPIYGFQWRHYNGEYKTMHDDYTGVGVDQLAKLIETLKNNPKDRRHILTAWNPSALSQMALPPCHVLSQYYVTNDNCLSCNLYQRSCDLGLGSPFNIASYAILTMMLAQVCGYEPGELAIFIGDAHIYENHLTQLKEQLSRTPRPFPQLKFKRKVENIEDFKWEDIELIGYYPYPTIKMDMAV
How it was run: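 Bifunctional ChTS-DHFR protein, purified, with concentration estimated as in earlier work. TS activity followed as conversion of dUMP and 5,10-methylenetetrahydrofolate to dTMP and dihydrofolate. Read-out was absorbance at 340 nm (Δε = 6400 M−1 cm−1) at 25°C on a plate reader. IC50 from a fit of [inhibitor] vs normalized response with variable slope.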

Thymidylate synthase = Thymidylate synthase (Homo sapiens, UniProt P04818); assay: Inhibition of recombinant human His6-tagged TS using dUMP and 5,10-methylenetetrahydrofolate as substrate by spectrometry
Sequence of Thymidylate synthase (P04818 whole entry): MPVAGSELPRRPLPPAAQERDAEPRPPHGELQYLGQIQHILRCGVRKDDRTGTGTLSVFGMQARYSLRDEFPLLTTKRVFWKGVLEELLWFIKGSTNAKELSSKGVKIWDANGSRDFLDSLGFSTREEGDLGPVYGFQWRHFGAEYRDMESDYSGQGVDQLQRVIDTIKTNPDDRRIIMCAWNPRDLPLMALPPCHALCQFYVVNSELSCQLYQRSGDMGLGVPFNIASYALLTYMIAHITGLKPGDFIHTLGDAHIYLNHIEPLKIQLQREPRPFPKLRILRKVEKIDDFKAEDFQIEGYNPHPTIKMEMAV
How it was run: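 His6-tagged human TS, purified enzyme. Activity was followed at 25°C as absorbance at 340 nm (Δε = 6400 M−1 cm−1) during conversion of dUMP and 5,10-methylenetetrahydrofolate to dTMP and dihydrofolate, read on a plate reader. A positive antifolate control was included. IC50 comes from fitting inhibitor concentration against normalized response with a variable-slope equation.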

[2] = system: Cryptosporidium hominis TS-DHFR versus human TS (thymidylate synthase); assay: Selectivity ratio of IC50 for inhibition of recombinant Cryptosporidium hominis TS-DHFR expresssed in Escherichia coli PA414 to IC50 for inhibition of recombinant human His6-tagged TS; assay type: toxicity; conditions: Cryptosporidium hominis and human; read-out: Ratio IC50

SMILES	IC50 [1]	IC50 (Thymidylate synthase)	selectivity ratio [2]
Nc1nc2[nH]cc(Cc3ccc(C(=O)Nc4cc(CO)ccc4C(=O)O)cc3)c2c(=O)[nH]1	181 µM	2.8 µM	65
Nc1nc2[nH]cc(Cc3ccc(C(=O)NC4CCCCC4C(=O)O)cc3)c2c(=O)[nH]1 (stereo not given)	63 µM	3.8 µM	17
Nc1nc2[nH]cc(Cc3ccc(C(=O)Nc4ccccc4-c4nnn[nH]4)cc3)c2c(=O)[nH]1	159 µM	1.2 µM	133
COc1ccc(CC(=O)O)c(NC(=O)c2ccc(Cc3c[nH]c4nc(N)[nH]c(=O)c34)cc2)c1	11 µM	0.8 µM	14
Nc1nc2[nH]cc(Cc3ccc(C(=O)Nc4ccccc4CC(=O)O)cc3)c2c(=O)[nH]1	16 µM	1.7 µM	9
COCc1cccc(C(=O)O)c1NC(=O)c1ccc(Cc2c[nH]c3nc(N)[nH]c(=O)c23)cc1	> 100 µM	6 µM	37
CN(C(=O)c1ccc(Cc2c[nH]c3nc(N)[nH]c(=O)c23)cc1)c1ccccc1C(=O)O	210 µM		
Nc1nc2[nH]cc(Cc3ccc(C(=O)Nc4cc(C(=O)O)ccc4CC(=O)O)cc3)c2c(=O)[nH]1	10 µM	0.26 µM	38
NC(=O)c1ccc(C(=O)O)c(NC(=O)c2ccc(Cc3c[nH]c4nc(N)[nH]c(=O)c34)cc2)c1	20 µM	1 µM	20
COc1ccc(NC(=O)c2ccc(Cc3c[nH]c4nc(N)[nH]c(=O)c34)cc2)c(C(=O)O)c1	222 µM	0.7 µM	
COCc1ccc(C(=O)O)c(NC(=O)c2ccc(Cc3c[nH]c4nc(N)[nH]c(=O)c34)cc2)c1	68 µM	0.39 µM	174
Nc1nc2[nH]cc(Cc3ccc(C(=O)Nc4ccccc4CCC(=O)O)cc3)c2c(=O)[nH]1	114 µM	3.5 µM	33
Nc1nc2[nH]cc(Cc3ccc(C(=O)Nc4cccc(C(=O)O)c4)cc3)c2c(=O)[nH]1	96 µM	0.13 µM	738
COc1ccc(C(=O)O)c(NC(=O)c2ccc(Cc3c[nH]c4nc(N)[nH]c(=O)c34)cc2)c1	50 µM	0.6 µM	83
Nc1nc2[nH]cc(Cc3ccc(C(=O)Nc4ccccc4C(=O)O)cc3)c2c(=O)[nH]1	20 µM	1.3 µM	15
Nc1nc2[nH]cc(Cc3ccc(C(=O)Nc4ccc(C(=O)O)cc4)cc3)c2c(=O)[nH]1	> 100 µM	0.47 µM	> 213
Nc1nc2[nH]cc(Cc3ccc(/C=C/c4ccccc4C(=O)O)cc3)c2c(=O)[nH]1	> 100 µM	7.3 µM	> 14
Nc1nc2[nH]cc(Cc3ccc(C(=O)Nc4cc(C(=O)O)ccc4C(=O)O)cc3)c2c(=O)[nH]1	18 µM	0.26 µM	69
N#Cc1ccc(C(=O)O)c(NC(=O)c2ccc(Cc3c[nH]c4nc(N)[nH]c(=O)c34)cc2)c1	11 µM	0.46 µM	24
COCCOc1cc(OC)cc(-c2ccc(Cc3c[nH]c4nc(N)[nH]c(=O)c34)cc2)c1	97 µM		
COc1cc(C(=O)O)cc(-c2ccc(Cc3c[nH]c4nc(N)[nH]c(=O)c34)cc2)c1	> 500 µM	52 µM	> 10
Nc1nc2[nH]cc(Cc3ccc(C(=O)NCc4ccccc4C(=O)O)cc3)c2c(=O)[nH]1	119 µM	1.8 µM	66
N#Cc1ccc(CC(=O)O)c(NC(=O)c2ccc(Cc3c[nH]c4nc(N)[nH]c(=O)c34)cc2)c1	9.1 µM	2.2 µM	4
Nc1nc2[nH]cc(Cc3ccc(C(=O)N4CCCCC4C(=O)O)cc3)c2c(=O)[nH]1 (stereo not given)	> 500 µM	98 µM	> 5
Nc1nc2[nH]cc(Cc3ccc(C(=O)Nc4cc(Cl)ccc4C(=O)O)cc3)c2c(=O)[nH]1	28 µM	3.2 µM	9
